Reference: ChEMBL document CHEMBL2010658, “Caspase-1 and -3 inhibiting drimane sesquiterpenoids from the extremophilic fungus Penicillium solitum” (J Nat Prod, 2012)
Active and inactive are the calls of the source. The rule behind the calls is not given here.

Experiments:
[1] = biological target: Stromelysin-1 (Homo sapiens) (UniProt P08254); test: Inhibition of MMP3 by signal transduction fluorometric assay
Procedure, shortened: (§1)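 Fluorometric enzyme inhibition assays. Reference inhibitors were Ac-YVAD-CHO for caspase-1, Ac-DEVD-CHO for caspase-3, and NNGH for MMP-3.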

Caspase-1 (Homo sapiens) = biological target: T1, Caspase-1 (Homo sapiens) (UniProt P29466); test: (§2) Inhibition of caspase 1 by signal transduction fluorometric assay; procedure, shortened: as §1
T1 sequence (whole entry): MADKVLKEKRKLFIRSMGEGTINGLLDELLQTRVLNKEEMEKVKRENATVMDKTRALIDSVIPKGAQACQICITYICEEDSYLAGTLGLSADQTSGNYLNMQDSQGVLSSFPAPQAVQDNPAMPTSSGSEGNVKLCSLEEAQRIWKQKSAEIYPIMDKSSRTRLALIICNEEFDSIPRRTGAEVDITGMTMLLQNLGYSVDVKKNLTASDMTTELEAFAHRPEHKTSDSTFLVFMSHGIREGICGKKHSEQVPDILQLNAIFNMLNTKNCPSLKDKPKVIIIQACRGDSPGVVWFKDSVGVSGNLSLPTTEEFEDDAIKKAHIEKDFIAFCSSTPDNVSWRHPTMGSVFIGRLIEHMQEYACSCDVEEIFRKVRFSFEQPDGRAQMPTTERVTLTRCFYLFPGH

Caspase-3 (Homo sapiens) = biological target: T2, Caspase-3 (Homo sapiens) (UniProt P42574); test: (§3) Inhibition of caspase 3 by signal transduction fluorometric assay; procedure, shortened: as §1
T2 sequence (whole entry): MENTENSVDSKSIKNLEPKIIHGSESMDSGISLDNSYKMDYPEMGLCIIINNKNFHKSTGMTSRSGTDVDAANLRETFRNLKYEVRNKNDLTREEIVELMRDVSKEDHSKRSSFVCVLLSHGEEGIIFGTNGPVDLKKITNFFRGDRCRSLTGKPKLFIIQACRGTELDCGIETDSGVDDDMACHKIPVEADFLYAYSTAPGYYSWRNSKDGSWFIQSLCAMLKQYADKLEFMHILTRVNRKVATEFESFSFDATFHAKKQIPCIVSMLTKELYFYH

Caspase-1 = biological target: T3, Caspase-1 (Homo sapiens, UniProt P29466); test: as §2; procedure, shortened: as §1
T3 sequence (P29466 whole entry): T1 sequence (whole entry)

THP-1 = test: Antiinflammatory activity in human THP1 cells assessed as inhibition of titanium dioxide nanowires/LPS-induced IL-1beta production at 1 to 100 uM after 24 hrs by ELISA; format: functional, cell-based
Procedure, shortened: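 PMA-differentiated THP-1 cells (1 μg/mL PMA, 24 h beforehand), grown in RPMI with 10% FBS, 0.05 mM 2-mercaptoethanol and pyruvate. Cells were scraped, pelleted, and resuspended at 1.0 × 10⁶ cells/mL. They were exposed to compound at 1, 10 and 100 μM plus LPS (20 ng/mL) and TiO₂ nanowires (100 μg/mL) for 24 h at 37 °C. IL-1β was measured by ELISA and viability by MTS (490 nm).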

Caspase-3 = biological target: T4, Caspase-3 (Homo sapiens, UniProt P42574); test: as §3; procedure, shortened: as §1
T4 sequence (P42574 whole entry): T2 sequence (whole entry)

Chain of Stromelysin-1 (Homo sapiens) (P08254 100-477 limits assumed): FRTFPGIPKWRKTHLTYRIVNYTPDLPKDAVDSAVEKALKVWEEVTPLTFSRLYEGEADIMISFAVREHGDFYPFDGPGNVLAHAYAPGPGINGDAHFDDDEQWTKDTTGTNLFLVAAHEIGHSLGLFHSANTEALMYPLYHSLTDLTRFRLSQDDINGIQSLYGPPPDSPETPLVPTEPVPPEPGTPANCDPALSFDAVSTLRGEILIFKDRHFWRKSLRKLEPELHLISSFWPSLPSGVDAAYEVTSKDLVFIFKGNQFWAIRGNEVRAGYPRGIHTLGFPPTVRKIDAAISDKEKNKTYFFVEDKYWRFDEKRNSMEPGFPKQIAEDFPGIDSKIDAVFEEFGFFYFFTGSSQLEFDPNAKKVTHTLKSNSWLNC

Row | Compound | inhibition [1] | inhibition (Caspase-1 (Homo sapiens)) | inhibition (Caspase-3 (Homo sapiens)) | IC50 (Caspase-1) | inhibition (THP-1) | IC25 (Caspase-3 (Homo sapiens)) | IC50 (Caspase-3)
1 | CCCCCCCCCC[C@H](C(=O)OC)[C@]1(C(=O)OC)CCC(=O)O1 | inactive | inactive | inactive | – | – | – | –
2 | CC(=O)N[C@H](C(=O)O[C@H]1CCC(C)(C)[C@@H]2CC=C3C(=O)OC[C@]3(O)[C@@]12C)C(C)C (relative stereo) | – | – | – | 90 µM | Active | 10 µM | 50 µM
3 | CCCCCCCCCC[C@H](C(=O)OC)[C@@](O)(CCC(=O)OC)C(=O)OC | inactive | inactive | inactive | – | – | – | –
4 | CC(=O)N[C@H](C(=O)O[C@H]1CCC(C)(C)[C@@H]2CC=C3C(=O)OC[C@@H]3[C@@]12C)C(C)C (relative stereo) | – | – | – | 100 µM | Active | 15 µM | 200 µM
5 | C=CCCCCCCCC[C@H](C(=O)OC)[C@@](O)(CCC(=O)OC)C(=O)OC | inactive | inactive | inactive | – | – | – | –
